From PubChem
Hits are enriched below; roughly 2.2% of the tested compounds scored in any of these assays.
DENV2 CPE rescue – inhibitors of DENV2 cytopathic effect | DENV2-infected cells, cytopathic effect rescue, plate reader | 350,000 tested, 1.7% active | CPE inhibition, % at 9.99 µM; in the data active = CPE inhibition above about 20%, passing the limit was not always enough; inconclusive = no clear call, values can overlap the other calls; tested in BHK-21 cells;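 also: 0% = median of neutral control wells and 100% = median of positive control wells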
Statin myotox sup – suppressors of simvastatin-induced myotoxicity in C2C12 myotubes; ATP luminescence, 48 h; scaled: DMSO 0, geranylgeraniol control 100; rescue of ATP level, % at 7.49 µM; 330,000 tested, 0.78% active; AID 602340;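 active = mean ATP rescue above about 67%, or every replicate alone reaching that limit, limit read from the data, passing the limit was not always enough; inconclusive = no clear call, values can overlap the other calls; inactive = mean under the limit and some replicate under it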;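 also: myotubes were challenged with 10 µM simvastatin during compound exposure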
E-sel inducer – induces E-selectin expression in human endothelial cells | activation, % at 7.58 µM | AID 686992 | 260,000 tested, 0.37% active | HUVEC E-selectin immunofluorescence imaging; normalized: neutral wells 0, TNF-alpha wells 100 | P16581;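 active = mean E-selectin-positive cell signal at least 10% of the positive control, reached in at least 60% of replicates, without over 20% cell loss; inconclusive = no rule given, readout overlaps actives, possibly toxicity-flagged; inactive = the rest, including those meeting only one limit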
Target sequence (P16581 whole entry, looked up): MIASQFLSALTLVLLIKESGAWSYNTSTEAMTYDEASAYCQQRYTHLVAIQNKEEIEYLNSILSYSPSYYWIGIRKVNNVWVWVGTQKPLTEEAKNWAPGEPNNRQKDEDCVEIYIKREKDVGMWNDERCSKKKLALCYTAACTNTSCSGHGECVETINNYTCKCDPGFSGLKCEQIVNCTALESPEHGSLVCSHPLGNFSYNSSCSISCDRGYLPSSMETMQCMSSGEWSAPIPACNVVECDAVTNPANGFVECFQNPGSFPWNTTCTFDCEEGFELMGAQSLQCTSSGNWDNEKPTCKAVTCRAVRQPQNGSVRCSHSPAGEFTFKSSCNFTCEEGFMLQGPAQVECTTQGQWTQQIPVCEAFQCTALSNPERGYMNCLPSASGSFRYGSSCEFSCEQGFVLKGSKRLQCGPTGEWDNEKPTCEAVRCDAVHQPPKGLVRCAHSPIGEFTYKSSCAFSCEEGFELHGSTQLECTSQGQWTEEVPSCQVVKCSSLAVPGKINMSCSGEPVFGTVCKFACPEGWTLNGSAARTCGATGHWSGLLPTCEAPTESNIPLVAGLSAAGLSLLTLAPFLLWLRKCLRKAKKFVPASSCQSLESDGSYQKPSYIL
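Material: HUVEC primary endothelial cells; Amount: 3,000 cells per well; Dosing: single concentration; Medium: EGM-2 growth medium on 0.1% gelatin-coated wells; Read-out basis: percent E-selectin-positive cells; Signal: immunofluorescence imaging; Control set: TNF-alpha, DMSO.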
An asterisk follows results filed as active; ? = inconclusive; nt = not tested or not shown; ! = repeats disagree.

SMILES	DENV2 CPE rescue	Statin myotox sup	E-sel inducer
C=CCNC(=S)N1CCC(C(=O)c2ccc(OC)cc2)CC1	1	19	nt
C[C@@H]1CCCCO[C@@H](CN(C)C(=O)c2ccccc2)[C@H](C)CN([C@@H](C)CO)C(=O)c2cc(NS(=O)(=O)c3ccc(Cl)cc3)ccc2O1	-10	nt	0
O=C(C[C@@H]1C=C[C@H](NC(=O)c2ccccc2)[C@@H](CO)O1)NCCc1ccncc1	?	4	0
O=C(Nc1cccc(F)c1)c1ccc(S(=O)(=O)N2CCCCC2)cc1	114*	nt	-1
C[C@@H]1CN([C@H](C)CO)C(=O)Cc2cc(NS(=O)(=O)c3cn(C)cn3)ccc2O[C@H]1CN(C)Cc1ccc2c(c1)OCO2	-5	-7	0
COc1ccc(CN(C)C[C@@H]2Oc3ccc(NS(=O)(=O)c4c(C)noc4C)cc3C(=O)N([C@H](C)CO)C[C@H]2C)cc1	14	nt	0
O=C(CSc1nnc2ccccn12)NNC(=O)c1cccc(Cl)c1	8	113*	6
CCC(=O)Nc1ccc2c(c1)C(=O)N(C)C[C@@H](OC)[C@H](C)CN(Cc1ccncc1)[C@H](C)CO2	?	-6	0
C[C@H]1CN([C@@H](C)CO)C(=O)c2cccc(NS(=O)(=O)c3ccc(Cl)cc3)c2O[C@@H]1CN(C)Cc1ccc(C(F)(F)F)cc1	-6	33	0
CC(=O)OCO/N=[N+](\[O-])N1CCCC1	24*	nt	nt
CCN(C)C1CN(Cc2cn(Cc3ccc(C)cc3)nn2)S(=O)(=O)C1 (configuration not stated)	-7	nt	0
CC(C)NC(=O)NCC[C@@H]1CC[C@@H](NC(=O)Nc2ccccc2)[C@H](CO)O1	5	-2	0
COc1cccc(S(=O)(=O)Nc2ccc3c(c2)OC[C@@H](C)N(C(=O)Cc2cccnc2)C[C@H](C)[C@@H](OC)CN(C)C3=O)c1	nt	-6	0
CCNC(=O)Nc1ccc2c(c1)C(=O)N(C)[C@@H]1CC[C@H](CC(=O)NCc3ccccc3F)O[C@H]1CO2	71*	-17	0
COc1ccccc1NC(=O)Nc1ccc2c(c1)C(=O)N(C)C[C@@H](OC)[C@H](C)CN(Cc1ccccc1Cl)[C@H](C)CO2	28*	8	0
COc1cccc(NC(=O)N(C)C[C@@H]2Oc3ncc(C4=CCCCC4)cc3C(=O)N([C@@H](C)CO)C[C@H]2C)c1	3	27	0
CC(C)NC(=O)c1cc2c(=O)n3ccccc3nc2s1	-3	-11	nt
CC(=O)N1[C@H](CO)[C@@H](c2ccc(C3=CCCCC3)cc2)[C@@H]1CNC(=O)CN(C)C	22*	-17	0
COc1ccc(NC(=O)N(C)C[C@H]2OCc3cnnn3CCCC(=O)N([C@@H](C)CO)C[C@H]2C)c(OC)c1	26*!	11	nt
Cc1cc(C(=O)Nc2cccc3c2O[C@H](CN(C)C(=O)Nc2ccc(C(F)(F)F)cc2)[C@@H](C)CN([C@H](C)CO)C3=O)n(C)n1	38*	-48	-3
CCS(=O)(=O)NCC[C@H]1CC[C@H](NC(=O)C2CCC2)[C@H](CO)O1	17	5	0
Cc1ccc(S(=O)(=O)N(C)C[C@H]2OCCCC[C@H](C)Oc3ccc(NC(=O)Nc4ccc(C(F)(F)F)cc4)cc3C(=O)N([C@@H](C)CO)C[C@@H]2C)cc1	0	nt	nt
C[C@@H]1CN([C@@H](C)CO)S(=O)(=O)c2ccc(/C=C/c3ccccc3)cc2O[C@H]1CN(C)Cc1cncnc1	3	-41	0
CN(C)C(=O)C[C@H]1CC[C@H]2[C@H](COc3ccc(NC(=O)C4CCCCC4)cc3C(=O)N2C)O1	nt	-15	0
Cc1ccc(S(=O)(=O)N[C@H]2CC[C@H](CCNC(=O)C3CCC3)O[C@@H]2CO)cc1	-8	7	0
SMILES	DENV2 CPE rescue	Statin myotox sup	E-sel inducer
O=C1CCc2cc(S(=O)(=O)NCCc3ccc(Cl)cc3)cc3c2N1CC3	97*	-1	-4
COCCN(C(=S)Nc1cccc(C)c1)C(C)c1cccs1 (configuration not stated)	30*	nt	-1
CN(C)c1ccc(CNc2nc3ccccc3n2C)cc1	-5	-6	1
O=C(Nc1ccccc1)Nc1ccc2c(c1)[C@H]1C[C@H](CC(=O)N3CCCCC3)O[C@@H](CO)[C@H]1O2	1	3	0
Cc1ccc(S(=O)(=O)Nc2ccc3c(c2)C(=O)N([C@H](C)CO)C[C@H](C)[C@@H](CN(C)C(=O)Nc2cccc4ccccc24)O3)cc1	41*	0	0
N#C[C@@H]1[C@@H](c2ccc(C#Cc3ccc(F)cc3)cc2)[C@H](CO)N1C(=O)C1CCCC1	23*	12	0
C[C@@H]1CCCCO[C@@H](CN(C)Cc2ccncc2)[C@@H](C)CN([C@@H](C)CO)C(=O)c2cc(NC(=O)Cc3ccccc3)ccc2O1	nt	-4	0
CCCC1CC(CCc2ccccc2)OS(=O)(=O)N1 (configuration not stated)	40*	95*	0
COCC(=O)Nc1ccc2c(c1)[C@H]1C[C@@H](CC(=O)NCc3cc(F)ccc3F)O[C@H](CO)[C@H]1O2	-8	-1	0
CCCN(C)C[C@@H]1Oc2ncc(Br)cc2C(=O)N([C@H](C)CO)C[C@@H]1C	5	-7	1
O=C(Nc1ccc2c(c1)OCO2)c1cc(C2CCCCN2C(=O)OCCF)on1 (configuration not stated)	20*	0	0
CS(=O)(=O)N1[C@H](C#N)[C@H](c2ccccc2-c2ccccc2F)[C@@H]1CO	14	nt	0
CC(=O)/C(C#N)=C1\NC(=O)C(Cc2ccccc2Cl)S1 (configuration not stated)	nt	33	nt
CCC(=O)N1C[C@H](C)[C@H](OC)CN(C)C(=O)c2cc(NC(=O)C3CCCCC3)ccc2OC[C@H]1C	3	-1	0
C[C@@H]1CN([C@H](C)CO)C(=O)c2cc(NC(=O)CCC(F)(F)F)ccc2O[C@H]1CN(C)S(=O)(=O)c1ccc(Cl)cc1	-8	8	0
COCCNC(=O)C1(C)CCN(C(=O)c2cc(C(C)(C)C)nn2C)C1 (configuration not stated)	38*	5	0
Cc1cc(C(=O)N2CCCC(N3CCN(c4cccc(C(F)(F)F)c4)CC3)C2)no1 (configuration not stated)	?	1	0
C[C@H](O)C#Cc1ccc([C@H]2[C@@H](CO)N3CCCCN(C(=O)c4ccncc4)C[C@H]23)cc1	-10	4	0
COc1ccc(CN2C[C@H](O)COC[C@H]3O[C@H](CC(=O)NCc4ccncn4)CC[C@@H]32)cc1	21*	-5	0
C[C@@H]1CN([C@H](C)CO)C(=O)Cc2cc(NS(=O)(=O)c3ccc(Cl)cc3)ccc2O[C@H]1CN(C)S(=O)(=O)c1ccc(F)cc1	6	43	-1
OCCNCCNCc1ccc(-c2ccccc2)cc1	-4	nt	5
CCN1CCN(C(=O)/C=C/c2ccc(OC)c(OC)c2)CC1	20*	3	nt
